Reference: ChEMBL document CHEMBL3124806, “Imidazopyridine-fused [1,3]-diazepinones: synthesis and antiproliferative activity” (Eur J Med Chem, 2014)

Legend:
Assay type in all cases: functional
T47D = experiment: Cytotoxicity against human T47D cells assessed as cell growth at 10 uM after 48 hrs by SRB assay relative to untreated control; settings: read-out: Activity
Outline: (§1)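 NCI-60 single-dose screen. Compounds were added to the cultures at 10 μM and incubated for 48 h. The end point was sulforhodamine B protein staining read spectrophotometrically. Growth is reported as percent of untreated control cells.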

MDA-MB-231 = experiment: Cytotoxicity against human MDA-MB-231 cells assessed as cell growth at 10 uM after 48 hrs by SRB assay relative to untreated control; settings: MDA-MB-231, 48 h, read-out: Activity
Outline: (§2)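 NCI-60 one-dose screen: each agent added at 10 µM, cultures incubated 48 h. Endpoint by sulforhodamine B protein-binding dye read spectrophotometrically; growth expressed as percent of untreated control cells.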

DU-145 = experiment: Cytotoxicity against human DU145 cells assessed as cell growth at 10 uM after 48 hrs by SRB assay relative to untreated control; settings: DU-145, 48 h, read-out: Activity
Outline: (§3)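 NCI-60 panel screen at a single concentration of 10 μM with 48 h incubation. Cell density measured by sulforhodamine B protein-binding dye and read spectrophotometrically. Growth expressed as percent of untreated control cells.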

PC-3 = experiment: Cytotoxicity against human PC3 cells assessed as cell growth at 10 uM after 48 hrs by SRB assay relative to untreated control; settings: PC-3, 48 h, read-out: Activity; outline: as §2
SN12C = experiment: Cytotoxicity against human SN12C cells assessed as cell growth at 10 uM after 48 hrs by SRB assay relative to untreated control; settings: read-out: Activity; outline: as §1
ACHN = experiment: Cytotoxicity against human ACHN cells assessed as cell growth at 10 uM after 48 hrs by SRB assay relative to untreated control; settings: read-out: Activity; outline: as §3
786-0 = experiment: Cytotoxicity against human […] cells assessed as cell growth at 10 uM after 48 hrs by SRB assay relative to untreated control; settings: 786-0, 48 h, read-out: Activity; outline: as §3
SK-OV-3 = experiment: Cytotoxicity against human SKOV3 cells assessed as cell growth at 10 uM after 48 hrs by SRB assay relative to untreated control; settings: SK-OV-3, 48 h, read-out: Activity; outline: as §1
[1] = Cytotoxicity against human NCI-ADR-RES cells assessed as cell growth at 10 uM after 48 hrs by SRB assay relative to untreated control; settings: read-out: Activity; outline: as §2
[2] = Cytotoxicity against human OVCAR4 cells assessed as cell growth at 10 uM after 48 hrs by SRB assay relative to untreated control; settings: OVCAR-4, 48 h, read-out: Activity; outline: as §2
IGROV-1 = experiment: Cytotoxicity against human IGROV1 cells assessed as cell growth at 10 uM after 48 hrs by SRB assay relative to untreated control; settings: IGROV-1, 48 h, read-out: Activity; outline: as §3
[3] = Cytotoxicity against human UACC257 cells assessed as cell growth at 10 uM after 48 hrs by SRB assay relative to untreated control; settings: UACC-257, 48 h, read-out: Activity; outline: as §1
SK-MEL-5 = experiment: Cytotoxicity against human SK-MEL-5 cells assessed as cell growth at 10 uM after 48 hrs by SRB assay relative to untreated control; settings: SK-MEL-5, 48 h, read-out: Activity; outline: as §1
SK-MEL-2 = experiment: Cytotoxicity against human SK-MEL-2 cells assessed as cell growth at 10 uM after 48 hrs by SRB assay relative to untreated control; settings: SK-MEL-2, 48 h, read-out: Activity; outline: as §2
M14 = experiment: Cytotoxicity against human M14 cells assessed as cell growth at 10 uM after 48 hrs by SRB assay relative to untreated control; settings: M14, 48 h, read-out: Activity; outline: as §3
Malme-3M = experiment: Cytotoxicity against human MALME-3M cells assessed as cell growth at 10 uM after 48 hrs by SRB assay relative to untreated control; settings: read-out: Activity; outline: as §3
U-251 = experiment: Cytotoxicity against human U251 cells assessed as cell growth at 10 uM after 48 hrs by SRB assay relative to untreated control; settings: U-251, 48 h, read-out: Activity; outline: as §1
SF-295 = experiment: Cytotoxicity against human SF295 cells assessed as cell growth at 10 uM after 48 hrs by SRB assay relative to untreated control; settings: SF-295, 48 h, read-out: Activity; outline: as §2
SF-268 = experiment: Cytotoxicity against human SF268 cells assessed as cell growth at 10 uM after 48 hrs by SRB assay relative to untreated control; settings: SF-268, 48 h, read-out: Activity; outline: as §2
SW-620 = experiment: Cytotoxicity against human SW620 cells assessed as cell growth at 10 uM after 48 hrs by SRB assay relative to untreated control; settings: SW-620, 48 h, read-out: Activity; outline: as §1
KM12 = experiment: Cytotoxicity against human KM12 cells assessed as cell growth at 10 uM after 48 hrs by SRB assay relative to untreated control; settings: KM12, 48 h, read-out: Activity; outline: as §3
HT-29 = experiment: Cytotoxicity against human HT-29 cells assessed as cell growth at 10 uM after 48 hrs by SRB assay relative to untreated control; settings: HT-29, 48 h, read-out: Activity; outline: as §3
HCT-15 = experiment: Cytotoxicity against human HCT15 cells assessed as cell growth at 10 uM after 48 hrs by SRB assay relative to untreated control; settings: HCT-15, 48 h, read-out: Activity; outline: as §3
HCT-116 = experiment: Cytotoxicity against human HCT116 cells assessed as cell growth at 10 uM after 48 hrs by SRB assay relative to untreated control; settings: HCT-116, 48 h, read-out: Activity; outline: as §3
HCC 2998 = experiment: Cytotoxicity against human HCC2998 cells assessed as cell growth at 10 uM after 48 hrs by SRB assay relative to untreated control; settings: HCC 2998, 48 h, read-out: Activity; outline: as §3
NCI-H522 = experiment: Cytotoxicity against human NCI-H522 cells assessed as cell growth at 10 uM after 48 hrs by SRB assay relative to untreated control; settings: NCI-H522, 48 h, read-out: Activity; outline: as §2
NCI-H23 = experiment: Cytotoxicity against human NCI-H23 cells assessed as cell growth at 10 uM after 48 hrs by SRB assay relative to untreated control; settings: NCI-H23, 48 h, read-out: Activity; outline: as §2
NCI-H226 = experiment: Cytotoxicity against human NCI-H226 cells assessed as cell growth at 10 uM after 48 hrs by SRB assay relative to untreated control; settings: NCI-H226, 48 h, read-out: Activity; outline: as §2
HOP-92 = experiment: Cytotoxicity against human HOP92 cells assessed as cell growth at 10 uM after 48 hrs by SRB assay relative to untreated control; settings: HOP-92, 48 h, read-out: Activity; outline: as §3
HOP-62 = experiment: Cytotoxicity against human HOP62 cells assessed as cell growth at 10 uM after 48 hrs by SRB assay relative to untreated control; settings: HOP-62, 48 h, read-out: Activity; outline: as §3
A549 = experiment: Cytotoxicity against human A549 cells assessed as cell growth at 10 uM after 48 hrs by SRB assay relative to untreated control; settings: A549, 48 h, read-out: Activity; outline: as §3
CCRF-CEM = experiment: Cytotoxicity against human CCRF-CEM cells assessed as cell growth at 10 uM after 48 hrs by SRB assay relative to untreated control; settings: read-out: Activity; outline: as §3

| SMILES | growth at 10 µM (T47D) | growth at 10 µM (MDA-MB-231) | growth at 10 µM (DU-145) | growth at 10 µM (SN12C) | growth at 10 µM (ACHN) | growth at 10 µM (786-0) | growth at 10 µM (SK-OV-3) | growth at 10 µM [1] | growth at 10 µM [2] | growth at 10 µM (IGROV-1) | growth at 10 µM [3] | growth at 10 µM (SK-MEL-5) | growth at 10 µM (SK-MEL-2) | growth at 10 µM (M14) | growth at 10 µM (Malme-3M) | growth at 10 µM (U-251) | growth at 10 µM (SF-295) | growth at 10 µM (SF-268) | growth at 10 µM (SW-620) | growth at 10 µM (KM12) | also measured |
| --- | --- | --- | --- | --- | --- | --- | --- | --- | --- | --- | --- | --- | --- | --- | --- | --- | --- | --- | --- | --- | --- |
| Cc1ccc(C2=Nc3nc4ccccn4c3C(=O)[C@@H]3CCCN23)cc1 | 89.8% | 93.8% | 97.4% | 101% | 93.9% | 98.1% | 106% | 94.9% | 98.2% | 99.7% | 98.8% | 92.5% | 105% | 94.8% | 102% | 99.1% | 96.7% | 88% | 101% | 98.6% | growth at 10 µM (PC-3): 81.9%; growth at 10 µM (HT-29): 101%; growth at 10 µM (HCT-15): 95.3%; growth at 10 µM (HCT-116): 94%; growth at 10 µM (HCC 2998): 99.4%; growth at 10 µM (NCI-H522): 102%; growth at 10 µM (NCI-H23): 92%; growth at 10 µM (NCI-H226): 86.5%; growth at 10 µM (HOP-92): 78.3%; growth at 10 µM (HOP-62): 82.9%; growth at 10 µM (A549): 92.7%; growth at 10 µM (CCRF-CEM): 50.2% |
| O=C1c2c(nc3ccccn23)NC(=O)N2CCC[C@@H]12 | 92.8% | 118% | 100% | 106% | 101% | 98.6% | 99.7% | 100% | 104% | 109% | 91% | 99.5% | 107% | 94.8% | 93.1% | 95.8% | 100% | 100% | 106% | 105% | growth at 10 µM (PC-3): 93.8%; growth at 10 µM (HT-29): 106%; growth at 10 µM (HCT-15): 99.9%; growth at 10 µM (HCT-116): 89%; growth at 10 µM (HCC 2998): 105%; growth at 10 µM (NCI-H522): 106%; growth at 10 µM (NCI-H23): 98.5%; growth at 10 µM (NCI-H226): 100%; growth at 10 µM (HOP-92): 86.2%; growth at 10 µM (HOP-62): 97.1%; growth at 10 µM (A549): 98%; growth at 10 µM (CCRF-CEM): 102% |
| C[C@@H]1NC(c2ccc(N(C)C)cc2)=Nc2nc3ccccn3c2C1=O | 80.7% | 78.9% | 109% | 102% | 85.3% | 102% | 91% | 80.3% | 91.8% | 84.8% | 97.6% | 95.4% | 88.6% | 101% | 100% | 94.8% | 92.1% | 103% | 85.3% | 96.3% | growth at 10 µM (HT-29): 101%; growth at 10 µM (HCT-15): 94.7%; growth at 10 µM (HCT-116): 101%; growth at 10 µM (HCC 2998): 103%; growth at 10 µM (NCI-H522): 79.4%; growth at 10 µM (NCI-H23): 79.8%; growth at 10 µM (NCI-H226): 77.5%; growth at 10 µM (HOP-92): 33%; growth at 10 µM (HOP-62): 74.2%; growth at 10 µM (A549): 103%; growth at 10 µM (CCRF-CEM): 88.7% |
